From ChEMBL document CHEMBL3785023, “Development and Pharmacological Characterization of Selective Blockers of 2-Arachidonoyl Glycerol Degradation with Efficacy in Rodent Models of Multiple Sclerosis and Pain” (J Med Chem, 2016)
Calls of active or inactive are those of the source. No cut-off for these calls is given here.

Tests used:
Heart [1] = assay: Cardiotoxicity in Langendorff-perfused Sprague-Dawley rat heart assessed as intraventricular conduction time at 0.01 uM by ECG analysis (reference value: 14.26 +/- 0.71 milliseconds); type: toxicity, tissue-based, Cardiac ventricle
Heart [2] = assay: Cardiotoxicity in Langendorff-perfused Sprague-Dawley rat heart assessed as atrioventricular conduction time at 0.01 uM by ECG analysis (reference value: 45.62 +/- 4.49 milliseconds); type: toxicity, tissue-based
Cannabinoid receptor 2 = Cannabinoid receptor 2 (Homo sapiens, UniProt P34972); assay: Displacement of [3H]-CP-55940 from human recombinant CB2 receptor expressed in HEK293 cells after 90 mins; type: cell-based
Cannabinoid receptor 2, sequence (P34972 whole entry): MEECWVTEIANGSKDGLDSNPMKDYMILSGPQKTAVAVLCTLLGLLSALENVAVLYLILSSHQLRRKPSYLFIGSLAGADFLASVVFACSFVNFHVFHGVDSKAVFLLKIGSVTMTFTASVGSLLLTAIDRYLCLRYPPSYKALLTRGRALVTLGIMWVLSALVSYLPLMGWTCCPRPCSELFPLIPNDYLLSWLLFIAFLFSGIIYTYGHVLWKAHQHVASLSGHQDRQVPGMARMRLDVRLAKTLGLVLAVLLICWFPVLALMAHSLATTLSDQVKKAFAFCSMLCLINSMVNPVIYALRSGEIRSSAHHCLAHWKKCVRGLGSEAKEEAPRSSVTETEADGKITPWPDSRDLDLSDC
Outline: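 Membranes from HEK-293 cells stably expressing human CB1 (Bmax 2.9 pmol/mg) or CB2 (Bmax 6.0 pmol/mg) incubated 90 min at 30 °C with [3H]-CP-55,940: 0.4 nM for CB1, 0.53 nM for CB2. Non-specific binding defined with 10 µM WIN 55212-2.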

Heart [3] = assay: Cardiotoxicity in Langendorff-perfused Sprague-Dawley rat heart assessed as time duration of cardiac cycle length at 0.1 uM by ECG analysis (reference value: 238.38 +/- 9.23 milliseconds); type: toxicity, tissue-based
Heart [4] = assay: Cardiotoxicity in Langendorff-perfused Sprague-Dawley rat heart assessed as intraventricular conduction time at 0.001 uM by ECG analysis (reference value: 14.26 +/- 0.71 milliseconds); type: toxicity, tissue-based, Cardiac ventricle
Mus musculus [5] = assay: Toxicity in C57BL/6J mouse assessed as changes in locomotor activity at 3 mg/kg, ip; type: organism-based; settings: in vivo
Heart [6] = assay: Cardiotoxicity in Langendorff-perfused Sprague-Dawley rat heart assessed as corrected time duration of action potential at 0.001 uM by ECG analysis (reference value: 155.26 +/- 2.96 milliseconds); type: toxicity, tissue-based
Heart [7] = assay: Cardiotoxicity in Langendorff-perfused Sprague-Dawley rat heart assessed as time duration of action potential at 0.01 uM by ECG analysis (reference value: 75.65 +/- 0.87 milliseconds); type: toxicity, tissue-based
Heart [8] = assay: Cardiotoxicity in Langendorff-perfused Sprague-Dawley rat heart assessed as time duration of cardiac cycle length at 0.001 uM by ECG analysis (reference value: 238.38 +/- 9.23 milliseconds); type: toxicity, tissue-based
Heart [9] = assay: Cardiotoxicity in Langendorff-perfused Sprague-Dawley rat heart assessed as time duration of action potential at 0.001 uM by ECG analysis (reference value: 75.65 +/- 0.87 milliseconds); type: toxicity, tissue-based
Mus musculus [10] = assay: (§1) Reduction of disease index score in myelin oligodendrocyte glycoprotein (35 to 55)-induced C57BL/6J mouse experimental autoimmune encephalomyelitis model of multiple sclerosis at 3 mg/kg, ip dosed on day 6 postimmunization up to 21 day postimmunization measured from day 8 postimmunization; type: functional, organism-based
Outline: (§2)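 Female C57BL/6J mice immunized with MOG35-55 were randomly assigned to groups. They received 3 mg/kg i.p. daily from 6 days post-immunization up to 21±1 d.p.i. AM251 or AM630, 1 mg/kg i.p., was given 10 min before each dose for 14 days. Clinical score was recorded daily and as cumulative score, reported as mean ± SEM. Group sizes were 4–9 mice.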

Mus musculus [11] = assay: Reduction of IBA1 positive cells in white matter anterior fasciculus of experimental autoimmune encephalomyelitis C57BL/6J mouse spinal cord at 3 mg/kg, ip administered post CB2 antagonist/inverse agonist AM630 addition by immunofluorescence assay; type: functional, organism-based
Outline: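 MOG35-55-immunized female C57BL/6J mice were given 3 mg/kg i.p. daily. AM251 or AM630, each at 1 mg/kg, was given 10 min before each dose. Iba1 immunofluorescence with DAPI was done on spinal cord white matter (anterior fasciculus). Positive cells were counted per optic field. One-way ANOVA with Bonferroni test.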

Mus musculus [12] = assay: Reduction of IBA1 positive cells in white matter anterior fasciculus of experimental autoimmune encephalomyelitis C57BL/6J mouse spinal cord at 3 mg/kg, ip by immunofluorescence assay; type: functional, organism-based
Outline: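 Female C57BL/6J mice immunized with MOG35-55 received 3 mg/kg i.p. daily. Spinal cord white matter (anterior fasciculus) was stained for Iba1, with DAPI nuclear counterstain. Iba1-positive cells were counted per optic field. One-way ANOVA with Bonferroni test.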

[13] = target: T1, Monoacylglycerol lipase ABHD6 (Rattus norvegicus) (UniProt Q5XI64); assay: Inhibition of ABHD6 in rat brain membranes up to 500 nM preincubated for 20 mins followed by fluorophosphonate-rhodamine addition measured after 30 mins by competitive affinity based proteomic profiling assay; type: cell membranes; settings: Membrane
T1 sequence (whole entry): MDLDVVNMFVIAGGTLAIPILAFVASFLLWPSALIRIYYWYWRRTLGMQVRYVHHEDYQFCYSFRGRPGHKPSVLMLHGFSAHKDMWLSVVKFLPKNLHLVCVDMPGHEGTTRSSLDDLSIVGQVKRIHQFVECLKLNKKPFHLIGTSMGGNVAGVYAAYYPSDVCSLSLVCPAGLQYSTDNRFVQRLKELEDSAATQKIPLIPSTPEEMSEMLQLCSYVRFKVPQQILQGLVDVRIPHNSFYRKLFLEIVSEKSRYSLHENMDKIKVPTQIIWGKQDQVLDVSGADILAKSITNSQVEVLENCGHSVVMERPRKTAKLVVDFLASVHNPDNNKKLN
Outline: (§3)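 Rat brain membranes (1 mg/mL) preincubated with 1–1000 nM inhibitor or DMSO for 20 min at 37 °C. FP-rhodamine then added and incubated a further 30 min at 37 °C. Samples run on SDS-PAGE and serine hydrolase bands quantified by in-gel fluorescence.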

Mus musculus [14] = assay: Antinociceptive activity in CD-1 mouse assessed as inhibition of formalin-induced pain response at 0.1 to 0.3 mg/kg, ip dosed 10 mins before formalin injection measured during late phase; type: functional, organism-based
Outline: (§4)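 Male CD-1 mice, n = 6 per group, injected with formalin (1.25% in saline, 30 μL) into the dorsal hind paw. Inhibitor (0.1 or 0.3 mg/kg i.p. in 0.5% DMSO/saline) given 10 min before formalin. Where used, AM251 or AM630 (1 mg/kg i.p.) given 10 min before the inhibitor. Time spent lifting, licking, shaking or flinching the injected paw recorded every 5 min over 60 min.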

[15] = target: Acyl-protein thioesterase 1/2 (Rattus norvegicus) (UniProt P70470+Q9QYL8); assay: Inhibition of LYPLA1/2 in rat brain membranes at 500 to 1000 nM preincubated for 20 mins followed by fluorophosphonate-rhodamine addition measured after 30 mins by competitive affinity based proteomic profiling assay; type: cell membranes; settings: Membrane; outline: as §3
Acyl-protein thioesterase 1/2 (Rattus norvegicus), sequence (P70470 whole entry, looked up): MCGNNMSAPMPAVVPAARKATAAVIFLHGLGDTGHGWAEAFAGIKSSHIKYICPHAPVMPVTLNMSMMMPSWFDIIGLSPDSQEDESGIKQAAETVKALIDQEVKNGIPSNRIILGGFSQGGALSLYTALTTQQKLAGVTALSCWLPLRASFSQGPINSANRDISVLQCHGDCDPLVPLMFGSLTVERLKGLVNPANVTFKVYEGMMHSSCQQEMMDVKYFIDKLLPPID
Acyl-protein thioesterase 1/2 (Rattus norvegicus), sequence (Q9QYL8 whole entry, looked up): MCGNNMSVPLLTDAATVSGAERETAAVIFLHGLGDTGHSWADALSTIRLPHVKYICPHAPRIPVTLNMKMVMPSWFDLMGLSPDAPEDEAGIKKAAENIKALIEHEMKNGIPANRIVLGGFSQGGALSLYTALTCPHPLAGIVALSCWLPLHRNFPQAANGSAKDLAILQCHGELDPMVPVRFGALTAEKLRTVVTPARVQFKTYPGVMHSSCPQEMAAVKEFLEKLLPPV

Mus musculus [16] = assay: Antinociceptive activity in CD-1 mouse assessed as inhibition of formalin-induced late phase pain response at 0.1 to 0.3 mg/kg, ip dosed 10 mins before formalin injection measured every 5 mins for 60 mins in presence of CB1 antagonist/inverse agonist AM251; type: functional, organism-based; outline: as §4
Mus musculus [17] = assay: as §1, with “mg/kg, ip administered post CB1 antagonist/inverse agonist AM251 addition dosed on” for “mg/kg, ip dosed on”, “from day 12 postimmunization” for “from day 8 postimmunization”; type: functional, organism-based; outline: as §2
Mus musculus [18] = assay: Inhibition of demyelination in experimental autoimmune encephalomyelitis C57BL/6J mouse spinal cord at 3 mg/kg, ip by luxol fast blue staining based microscopic analysis; type: functional, organism-based
Outline: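 EAE induced in female C57BL/6J mice with MOG35-55, then 3 mg/kg i.p. daily. AM251 or AM630 (1 mg/kg), where used, given 10 min before each dose. Spinal cord white matter stained with Luxol Fast Blue and demyelinated areas assessed by microscopy.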

| Compound | Time (Heart [1]) | Time (Heart [2]) | IC50 (Cannabinoid receptor 2) | Time (Heart [3]) | Time (Heart [4]) | Activity (Mus musculus [5]) | Time (Heart [6]) | Time (Heart [7]) | Time (Heart [8]) | Time (Heart [9]) | Activity (Mus musculus [10]) | Activity (Mus musculus [11]) | Activity (Mus musculus [12]) | inhibition [13] | inhibition (Mus musculus [14]) | inhibition [15] | inhibition (Mus musculus [16]) | Activity (Mus musculus [17]) | inhibition (Mus musculus [18]) |
| --- | --- | --- | --- | --- | --- | --- | --- | --- | --- | --- | --- | --- | --- | --- | --- | --- | --- | --- | --- |
| O=C1[C@H](c2ccc(F)cc2)[C@@H](c2ccc3c(c2)OCO3)N1C1CCN(C(=O)n2cncn2)CC1 (racemic) [listing 1 of 2 here] | 13.5 ms | 46.46 ms | > 10 µM | 238.15 ms | 14.02 ms | Non-toxic | 157.13 ms | 76.17 ms | 236.93 ms | 76.38 ms |  |  |  |  |  |  |  |  |  |
| O=C1[C@H](c2ccc(F)cc2)[C@@H](c2ccc3c(c2)OCO3)N1C1CCN(C(=O)n2cncn2)CC1 (racemic) [listing 2 of 2 here] |  |  |  |  |  |  |  |  |  |  | Active | inactive | Active | inactive | Active | Active | inactive | inactive | Active |
